Results taken from ChEMBL document CHEMBL1137743, “Synthesis, antimicrobial evaluation and QSAR study of some 3-hydroxypyridine-4-one and 3-hydroxypyran-4-one derivatives” (2009).
≈ marks a conversion by molar mass, not a printed value.

Key:
Aspergillus flavus = assay: Antifungal activity against Aspergillus flavus PTCC 5003 after 48 hrs by microplate alamar blue assay; format: functional; settings: PTCC 5003, 48 h
Procedure, shortened: (§1)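 Fungi from Persian type culture collection, tested in RPMI 1640 buffered with MOPS at pH 7.0. Final inoculum 1.5 ×10⁵. Compounds in DMSO, twofold serial dilutions over 8–512 in 96-well plates with Alamar Blue, incubated 48 h at 25 °C. MIC is the lowest concentration blocking the blue-to-pink shift. Ketoconazole was the reference agent.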

Escherichia coli = assay: Antibacterial activity against Escherichia coli PTCC 1338 after 24 hrs by microplate alamar blue assay; format: functional; settings: PTCC 1338, 24 h
Procedure, shortened: (§2)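 Bacteria from Persian type culture collection grown in Mueller–Hinton broth. Inoculum suspensions adjusted to 0.5 McFarland, final inoculum 1.5 ×10⁴. Compounds dissolved in DMSO, serially diluted twofold across the 8–512 range in 96-well plates, Alamar Blue added, sealed plates incubated 24 h at 37 °C. MIC is the lowest concentration preventing the blue-to-pink colour change. Ciprofloxacin was the reference drug.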

Staphylococcus aureus = assay: Antibacterial activity against Staphylococcus aureus PTCC 1337 after 24 hrs by microplate alamar blue assay; format: functional; settings: for MIC: Staphylococcus aureus, PTCC 1337, 24 h; procedure, shortened: as §2
Bacillus subtilis = assay: Antibacterial activity against Bacillus subtilis PTCC 1023 after 24 hrs by microplate alamar blue assay; format: functional; settings: PTCC 1023, 24 h; procedure, shortened: as §2
Pseudomonas aeruginosa = assay: Antibacterial activity against Pseudomonas aeruginosa PTCC 1074 after 24 hrs by microplate alamar blue assay; format: functional; settings: for MIC: Pseudomonas aeruginosa, PTCC 1074, 24 h; procedure, shortened: as §2
[1] = tested on: Salmonella enterica subsp. enterica; assay: Antibacterial activity against Salmonella enteritidis PTCC 1091 after 24 hrs by microplate alamar blue assay; format: functional, Salmonella enterica subsp. enterica serovar Enteritidis; settings: PTCC 1091, 24 h; procedure, shortened: as §2
Listeria monocytogenes = assay: Antibacterial activity against Listeria monocytogenes PTCC 1165 after 24 hrs by microplate alamar blue assay; format: functional; settings: PTCC 1165, 24 h; procedure, shortened: as §2
Candida albicans = assay: Antifungal activity against Candida albicans PTCC 5027 after 48 hrs by microplate alamar blue assay; format: functional; settings: for MIC: Candida albicans, PTCC 5027, 48 h; procedure, shortened: as §1
Aspergillus niger = assay: Antifungal activity against Aspergillus niger 5021 after 48 hrs by microplate alamar blue assay; format: functional; settings: Aspergillus niger, 5021, 48 h; procedure, shortened: as §1

MIC (Aspergillus flavus) [µg/mL]	MIC (Escherichia coli) [µg/mL]	MIC (Staphylococcus aureus) [µg/mL]	MIC (Bacillus subtilis) [µg/mL]	MIC (Pseudomonas aeruginosa) [µg/mL]	MIC [1] [µg/mL]	MIC (Listeria monocytogenes) [µg/mL]	MIC (Candida albicans) [µg/mL]	MIC (Aspergillus niger) [µg/mL]	Compound	-logMIC (Staphylococcus aureus)	-logMIC (Pseudomonas aeruginosa)	-logMIC (Candida albicans)
512 (≈ 4060 µM)	> 512	> 512	> 512	256 (≈ 2030 µM)	> 512	512 (≈ 4060 µM)	128 (≈ 1010 µM)	512 (≈ 4060 µM)	Cc1cc(=O)c(O)co1	3.59	3.59	3.89
> 512	128 (≈ 636 µM)	128 (≈ 636 µM)	256 (≈ 1270 µM)	512 (≈ 2540 µM)	128 (≈ 636 µM)	512 (≈ 2540 µM)	> 512	> 512	Cc1c(O)c(=O)ccn1-c1ccccc1	3.89	3.29	3.29
512 (≈ 2610 µM)	512 (≈ 2610 µM)	512 (≈ 2610 µM)	> 512	256 (≈ 1300 µM)	256 (≈ 1300 µM)	512 (≈ 2610 µM)	512 (≈ 2610 µM)	512 (≈ 2610 µM)	CCc1[nH]cc(CN(C)C)c(=O)c1O	3.29	3.59	3.29
									Cc1cc(=O)c(OCc2ccccc2)c(CO)o1	3.59	3.59	3.89
									O=c1cc(CO)occ1OCc1ccccc1	3.59	3.89	3.89
									Cc1cc(=O)c(O)c(CO)o1	3.59	3.89	3.89
> 512	64 (≈ 288 µM)	16 (≈ 72 µM)	32 (≈ 144 µM)	512 (≈ 2300 µM)	16 (≈ 72 µM)	64 (≈ 288 µM)	128 (≈ 576 µM)	512 (≈ 2300 µM)	Cc1[nH]cc(CN2CCCCC2)c(=O)c1O	3.29	3.59	
512 (≈ 2280 µM)	512 (≈ 2280 µM)	> 512	512 (≈ 2280 µM)	256 (≈ 1140 µM)	512 (≈ 2280 µM)	512 (≈ 2280 µM)	512 (≈ 2280 µM)	512 (≈ 2280 µM)	CCc1[nH]cc(CN(CC)CC)c(=O)c1O	3.29	3.59	3.29
256 (≈ 1180 µM)	512 (≈ 2360 µM)	16 (≈ 73.7 µM)	> 512	512 (≈ 2360 µM)	64 (≈ 295 µM)	> 512	512 (≈ 2360 µM)	512 (≈ 2360 µM)	Cc1c(O)c(=O)ccn1-c1cccc(O)c1	3.29	3.29	3.59
									Cc1cc(=O)c(OCc2ccccc2)c(C(=O)Nc2cccnc2)o1	3.59	3.89	4.49
									Cc1cc(=O)c(OCc2ccccc2)c(C(=O)Nc2cccc3ccccc23)o1	3.59	3.89	4.49
									Cc1cc(=O)c(O)c(C(=O)Nc2cccnc2)o1	4.19	3.89	3.89
									Cc1cc(=O)c(OCc2ccccc2)c(C=O)o1	4.19	3.89	3.89
									Cc1cc(=O)c(OCc2ccccc2)c(C(=O)O)o1	3.59	3.89	3.89
256 (≈ 1080 µM)	512 (≈ 2170 µM)	> 512	512 (≈ 2170 µM)	256 (≈ 1080 µM)	512 (≈ 2170 µM)	> 512	128 (≈ 542 µM)	512 (≈ 2170 µM)	CCc1[nH]cc(CN2CCCCC2)c(=O)c1O	3.29	3.59	3.29
> 512	512 (≈ 2810 µM)	> 512	> 512	256 (≈ 1400 µM)	512 (≈ 2810 µM)	512 (≈ 2810 µM)	> 512	512 (≈ 2810 µM)	Cc1[nH]cc(CN(C)C)c(=O)c1O	3.29	3.59	
									Cc1cc(=O)oc2cc(NC(=O)c3cc(=O)c(O)cn3C)ccc12	4.49	3.59	3.89
									Cc1cc(=O)oc2cc(NC(=O)c3cc(=O)c(OCc4ccccc4)co3)ccc12	3.89	3.59	3.89
									O=C(O)c1cc(=O)c(OCc2ccccc2)co1	3.59	3.89	3.89
									Cn1cc(OCc2ccccc2)c(=O)cc1C(=O)Nc1ccccc1	3.89	3.59	3.89
									Cn1cc(O)c(=O)cc1C(=O)Nc1ccccc1	4.8	3.89	3.89
									Cc1cc(=O)c(O)c(C(=O)Nc2cnc3ccccc3c2)o1	5.1	3.89	
									Cc1cc(=O)c(O)c(C(=O)Nc2cccc3ccccc23)o1	3.59	3.89	3.89
512 (≈ 2430 µM)	512 (≈ 2430 µM)	512 (≈ 2430 µM)	> 512	256 (≈ 1220 µM)	128 (≈ 609 µM)	> 512	512 (≈ 2430 µM)	512 (≈ 2430 µM)	CCN(CC)Cc1c[nH]c(C)c(O)c1=O	4.19	3.29	3.89
									Cc1cc(=O)oc2cc(NC(=O)c3cc(=O)c(OCc4ccccc4)cn3C)ccc12	3.59	3.89	3.89
									Cc1cc(=O)c(OCc2ccccc2)c(C(=O)Nc2cnc3ccccc3c2)o1	3.89	3.89	3.89
									O=C(Nc1ccccc1)c1cc(=O)c(OCc2ccccc2)co1	3.89	3.59	3.89
256 (≈ 1410 µM)	512 (≈ 2830 µM)	256 (≈ 1410 µM)	512 (≈ 2830 µM)	512 (≈ 2830 µM)	256 (≈ 1410 µM)	> 512	256 (≈ 1410 µM)	256 (≈ 1410 µM)	CCCCn1ccc(=O)c(O)c1C	3.89	3.29	3.59
256 (≈ 1530 µM)	128 (≈ 766 µM)	16 (≈ 95.7 µM)	256 (≈ 1530 µM)	512 (≈ 3060 µM)	128 (≈ 766 µM)	512 (≈ 3060 µM)	256 (≈ 1530 µM)	512 (≈ 3060 µM)	CCCn1ccc(=O)c(O)c1C	3.29	3.89	3.29
									O=c1cc(CO)occ1O [KOJIC ACID]	3.59	3.89	3.89

Compound	MIC (Aspergillus flavus) [µg/mL]	MIC (Escherichia coli) [µg/mL]	MIC (Staphylococcus aureus) [µg/mL]	MIC (Bacillus subtilis) [µg/mL]	MIC (Pseudomonas aeruginosa) [µg/mL]	MIC [1] [µg/mL]	MIC (Listeria monocytogenes) [µg/mL]	MIC (Candida albicans) [µg/mL]	MIC (Aspergillus niger) [µg/mL]	-logMIC (Staphylococcus aureus)	-logMIC (Pseudomonas aeruginosa)	-logMIC (Candida albicans)
O=c1cc(CCl)occ1O	16 (≈ 99.7 µM)	> 512	> 512	> 512	> 512	> 512	> 512	512 (≈ 3190 µM)	128 (≈ 797 µM)	3.59	4.19	3.89
O=C(O)c1cn(C2CC2)c2cc(N3CCNCC3)c(F)cc2c1=O [CIPROFLOXACIN]			0.5 (≈ 1.51 µM)	0.06 (≈ 0.181 µM)		1 (≈ 3.02 µM)	1 (≈ 3.02 µM)					
CC(=O)N1CCN(c2ccc(OCC3COC(Cn4ccnc4)(c4ccc(Cl)cc4Cl)O3)cc2)CC1 (stereo not given) [KETOCONAZOLE]	8 (≈ 15.1 µM)							2 (≈ 3.76 µM)	4 (≈ 7.53 µM)			
